According to paper PMC8144669 (The Journal of Biological Chemistry, 2021):

How the values were obtained:
Assay type in all cases: biochemical
[1] = target: T1, M4RA (MLL4SET-RBBP5AS-ABM-ASH2LSPRY) (Homo sapiens, UniProt O14686); experiment: Mass-spectrometry-based
Procedure, shortened: (§1)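 Enzyme (E. coli-expressed SET–RBBP5–ASH2L ternary complex) was preincubated 15 min with 0, 50 or 100 μM AdoHcy. […] Samples taken every 30 s were quenched with TFA (0.5% final) and chilled to 4 °C. Monomethylated peptide was measured by MALDI-TOF in a CHCA matrix. Data were analysed by Lineweaver–Burk plots and nonlinear fits to competitive, noncompetitive and uncompetitive models, choosing the best coefficient of determination and lowest error.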

[2] = target: T2, M3RA (MLL3SET-RBBP5AS-ABM-ASH2LSPRY) (Homo sapiens, UniProt Q8NEZ4); experiment: Mass-spectrometry-based
Procedure, shortened: as §1

[3] = target: T2, M3RA (MLL3SET-RBBP5AS-ABM-ASH2LSPRY); experiment: Continuous enzyme-coupled methylation assay, M3RA
[4] = target: T1, M4RA (MLL4SET-RBBP5AS-ABM-ASH2LSPRY); experiment: Continuous enzyme-coupled methylation assay, M4RA
[5] = substrate: C[S+](CC[C@H](N)C(=O)[O-])C[C@H]1O[C@@H](n2cnc3c(N)ncnc32)[C@H](O)[C@@H]1O; experiment: Continuous enzyme-coupled methylation assay, M4RA; conditions: other: H3P20 fixed at 1600 μM; pH 8.0; 30.0 °C
[6] = substrate: C[S+](CC[C@H](N)C(=O)[O-])C[C@H]1O[C@@H](n2cnc3c(N)ncnc32)[C@H](O)[C@@H]1O; experiment: Continuous enzyme-coupled methylation assay, M3RA; conditions: other: H3P20 fixed at 1600 μM; pH 8.0; 30.0 °C
[7] = Ki, varied AdoMet, global fit to Competitive model (Model Fit: Competitive)
[8] = varied substrate AdoMet, H3P20 constant 400 μM
[9] = varied substrate H3P20, AdoMet constant 200 μM

T2 sequence (Q15291 330-360 partner limits assumed, one chain of several): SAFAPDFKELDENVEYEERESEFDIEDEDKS
T2 sequence (Q9UBL3 380-599 partner limits assumed, one chain of several): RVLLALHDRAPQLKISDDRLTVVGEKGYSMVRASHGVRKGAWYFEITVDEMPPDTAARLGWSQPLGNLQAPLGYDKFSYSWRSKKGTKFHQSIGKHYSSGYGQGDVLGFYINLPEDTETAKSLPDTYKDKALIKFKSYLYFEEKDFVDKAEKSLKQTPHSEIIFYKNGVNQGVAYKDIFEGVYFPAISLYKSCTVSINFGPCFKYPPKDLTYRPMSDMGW
T1 sequence (Q15291 330-360 partner limits assumed, one chain of several): as the sequence (Q15291 330-360 partner limits assumed, one chain of several) above
T1 sequence (Q9UBL3 380-599 partner limits assumed, one chain of several): as the sequence (Q9UBL3 380-599 partner limits assumed, one chain of several) above

Molecule: Nc1ncnc2c1ncn2[C@@H]1O[C@H](CSCC[C@H](N)C(=O)O)[C@@H](O)[C@H]1O [AdoHcy, S-adenosylhomocysteine]
- Ki [1, 7]: 11.2 µM
- Inhibition pattern [1, 8]: Competitive
- Inhibition pattern [1, 9]: Noncompetitive
- Ki [2, 7]: 4.19 µM
- Inhibition pattern [2, 8]: Competitive
- Inhibition pattern [2, 9]: Noncompetitive

Molecule: C[S+](CC[C@H](N)C(=O)[O-])C[C@H]1O[C@@H](n2cnc3c(N)ncnc32)[C@H](O)[C@@H]1O (stereo partly shown) [AdoMet, S-adenosylmethionine]
- Kd [3]: 4.29 ± 0.44 µM
- KBA ([3]; from secondary plots, Michaelis constant for formation of EAB from A to EB): 27.23 ± 3.05 µM
- Kd [4]: 10.3 ± 0.46 µM

Molecule: Nc1ncnc2c1ncn2[C@@H]1O[C@H](C[C@@H](N)CC[C@H](N)C(=O)O)[C@@H](O)[C@H]1O [Sinefungin]
- Inhibition pattern [3, 8]: Competitive
- Inhibition pattern [3, 9]: Noncompetitive
- Inhibition pattern [4, 8]: Competitive
- Inhibition pattern [4, 9]: Noncompetitive

Molecule: M3RA: ternary complex of MLL3 SET domain, RBBP5AS-ABM and ASH2LSPRY
- kcat ([3]; from secondary plots): 0.108 ± 0.00783 s⁻¹

Molecule: M4RA: ternary complex of MLL4 SET domain, RBBP5AS-ABM and ASH2LSPRY
- kcat ([4]; from secondary plots): 0.108 ± 0.00533 s⁻¹

B1: M4RA (MLL4SET-RBBP5AS-ABM-ASH2LSPRY) (Homo sapiens) (protein)
chain: NNVYLARSRIQGLGLYAAKDLEKHTMVIEYIGTIIRNEVANRREKIYEEQNRGIYMFRINNEHVIDATLTGGPARYINHSCAPNCVAEVVTFDKEDKIIIISSRRIPKGEELTYDYQ
- Km [5]: 6.9 ± 0.4 µM
- kcat [5]: 0.08 ± 0.0017 s⁻¹

B2: M3RA (MLL3SET-RBBP5AS-ABM-ASH2LSPRY) (Homo sapiens) (protein)
chain: SNVYLARSRIQGLGLYAARDIEKHTMVIEYIGTIIRNEVANRKEKLYESQNRGVYMFRMDNDHVIDATLTGGPARYINHSCAPNCVAEVVTFERGHKIIISSSRRIQKGEELCYDYK
- Km [6]: 20.0 ± 1.5 µM
- kcat [6]: 0.0833 ± 0.0017 s⁻¹
